Test system: Canis familiaris
Experiment: Increasing effect on femoral blood flow (FBF) in femoral artery of anesthetized dogs.
Format: functional, Canis lupus familiaris
Conditions: not given
Procedure, shortened: (§1)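 Anesthetized dogs, trachea intubated and ventilated at 12-16 cycles/min, with tidal volume set to hold arterial pH, pCO2 and pO2 within physiological limits. Body temperature kept at 37-38 °C. Drug given locally intra-arterially into the femoral artery, at least three doses per compound. Trapidil 100 μg was given before and after as reference. Femoral blood flow increase read from at least three dose-response curves. Expressed as equieffective dose ratio versus trapidil (mg/mg).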

| Structure (SMILES) | Equieffective dose ratio vs trapidil for femoral blood flow increase |
| --- | --- |
| Cl.N=C(N)N1CCCN(S(=O)(=O)c2cccc3cnccc23)CC1 | 0.19 |
| Cl.N#CNC(=N)NCCNS(=O)(=O)c1cccc2cnccc12 | >50 |
| Cl.N=C(N)N1CCN(S(=O)(=O)c2cccc3cnccc23)CC1 | 0.62 |
| CN(CCN=C(N)N)S(=O)(=O)c1cccc2cnccc12.Cl | 1.8 |
| Cl.N=C(N)NCCNS(=O)(=O)c1cccc2cnccc12 | 1.7 |
| Cl.O=S(=O)(NCCNc1ncccn1)c1cccc2cnccc12 | >30 |
| Cl.O=S(=O)(NCCNC1=NCCN1)c1cccc2cnccc12 | 24 |
| Cl.N=C(N)NCCCNS(=O)(=O)c1cccc2cnccc12 | 4.3 |
| CC1CN(S(=O)(=O)c2cccc3cnccc23)C(C)CN1C(=N)N.Cl (stereo not drawn) | 1.6 |
| Cl.N=C(N)NCCCCCCNS(=O)(=O)c1cccc2cnccc12 | 3.8 |
| Cl.N=C(N)NCCCCNS(=O)(=O)c1cccc2cnccc12 | 16 |
| Cl.O=S(=O)(NCCN=C(Nc1ccccc1)Nc1ccccc1)c1cccc2cnccc12 | >50 |
| Cl.N/C(=N\CCNS(=O)(=O)c1cccc2cnccc12)N[N+](=O)[O-] | >10 |
| CN(CCNS(=O)(=O)c1cccc2cnccc12)C(=N)N.Cl | 1.1 |
| COc1ccc([C@@H]2Sc3ccccc3N(CCN(C)C)C(=O)[C@@H]2OC(C)=O)cc1.Cl [DILTIAZEM HYDROCHLORIDE] | 0.21 |
| C/N=C(\NC)NCCNS(=O)(=O)c1cccc2cnccc12.Cl | >50 |

Test system: Canis familiaris
Experiment: Compound was evaluated for increasing effect on femoral blood flow (FBF) in femoral artery of anesthetized dogs, compared to Trapidil; ND is no detectable vasodilation.
Format: functional, organism-based
Conditions: Canis lupus familiaris
Procedure, shortened: as §1

| Structure (SMILES) | FBF |
| --- | --- |
| CNC(=N)NCCNS(=O)(=O)c1cccc2cnccc12 | No detectable vasodilation |

Test system: Canis familiaris
Experiment: Compound was evaluated for increasing effect on femoral blood flow (FBF) in femoral artery of anesthetized dogs, compared to Trapidil; No detectable vasodilation
Format: functional, organism-based
Conditions: Canis lupus familiaris
Procedure, shortened: as §1

| Structure (SMILES) | FBF |
| --- | --- |
| N=C(N)NNS(=O)(=O)c1cccc2cnccc12 | No detectable vasodilation |

Reference: ChEMBL document CHEMBL1124335, “5-Isoquinolinesulfonamide derivatives. 1. Synthesis and vasodilatory activity of N-(2-guanidinoethyl)-5-isoquinolinesulfonamide derivatives” (1989)
